ChEMBL document CHEMBL1124289, “6-(Alkylamino)-9-benzyl-9H-purines. A new class of anticonvulsant agents” (1988)

These compounds were tested on Rattus norvegicus (assay: Protective effects in maximal electroshock induced seizures in rats following i.p. administration.). Conditions: ip.
Format: functional
How it was run: (§1)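 Male Sprague-Dawley rats, compound given orally or ip as a solution or fine dispersion in water or 5% methylcellulose before maximal electroshock. ED50 is the dose protecting 50% against hind-limb extension, by the Miller–Tainter method. Either ≥12 animals per dose at four doses (with standard error) or three doses with six animals per point.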
With CN(C)c1ncnc2c1ncn2Cc1cccs1 the ED50 was 10 mg/kg.
With Cc1ccccc1Cn1cnc2c(N(C)C)ncnc21 the ED50 was 9 mg/kg.
CCN(C)c1ncnc2c1ncn2Cc1ccccc1 showed an ED50 of 8 mg/kg.
Compound CN(C)c1ncnc2c1ncn2Cc1ccc(N)cc1 has an ED50 of 25 mg/kg.
CN(C)c1ncnc2c1ncn2Cc1cccc(I)c1 gave an ED50 of 11 mg/kg.
In the case of CN(C)c1ncnc2c1ncn2Cc1cccc(Cl)c1, the ED50 is reported as 4.5 mg/kg.
CN(C)c1ncnc2c1ncn2Cc1ccco1 showed an ED50 of 18 mg/kg.
CN(C)c1ncnc2c1ncn2Cc1cc(Cl)cc(Cl)c1 showed an ED50 of 7 mg/kg.
With CNc1ncnc2c1ncn2Cc1ccccc1 the ED50 was 5 mg/kg.
Work on CN(C)c1ncnc2c1ncn2Cc1ccccc1 yielded an ED50 of 6 mg/kg.
For CN(C)c1ncnc2c1ncn2Cc1ccccc1F, the ED50 was 8.8 mg/kg.
With CN(C)c1ncnc2c1ncn2Cc1cccc(F)c1 the ED50 was 8.4 mg/kg.
Cc1cccc(Cn2cnc3c(N(C)C)ncnc32)c1 was tested, and the ED50 was 25 mg/kg.
Compound c1ccc(Cn2cnc3c(NC4CC4)ncnc32)cc1 has an ED50 of 8.6 mg/kg.
CN(C)c1ncnc2c1ncn2Cc1ccccc1[N+](=O)[O-] gave an ED50 of 25 mg/kg.
In the case of CN(C)c1ncnc2c1ncn2Cc1ccccc1N, the ED50 is reported as 20 mg/kg.
In the case of CN(C)c1ncnc2c1ncn2Cc1cccc(C(F)(F)F)c1, the ED50 is reported as 12 mg/kg.
Work on CN(C)c1ncnc2c1ncn2Cc1cccc(Br)c1 yielded an ED50 of 13 mg/kg.
In the case of COc1cccc(Cn2cnc3c(N(C)C)ncnc32)c1, the ED50 is reported as 12.5 mg/kg.
COc1ncnc2c1ncn2Cc1ccccc1 [9-BENZYL-6-METHOXY-9H-PURINE] was tested, and the ED50 was 10 mg/kg.
Compound O=C1NC(=O)C(c2ccccc2)(c2ccccc2)N1 [PHENYTOIN] has an ED50 of 9.6 mg/kg.

Species on record: Rattus norvegicus
Test: Ability to protect Sprague-Dawley male rats against maximal electroshock-induced seizures (MES) perorally
Format: functional
Conditions: po
How it was run: as §1
For CCN(C)c1ncnc2c1ncn2Cc1ccccc1, the ED50 was 30 mg/kg.
CN(C)c1ncnc2c1ncn2Cc1cccc(Cl)c1 gave an ED50 of 18 mg/kg.
CNc1ncnc2c1ncn2Cc1ccccc1 was tested, and the ED50 was 12 mg/kg.
CN(C)c1ncnc2c1ncn2Cc1ccccc1 showed an ED50 of 12 mg/kg.
For COc1ncnc2c1ncn2Cc1ccccc1 [9-BENZYL-6-METHOXY-9H-PURINE], the ED50 was 21 mg/kg.
With O=C1NC(=O)C(c2ccccc2)(c2ccccc2)N1 [PHENYTOIN] the ED50 was 20 mg/kg.

The compounds below were run on Rattus norvegicus (assay: Ability to protect Sprague-Dawley male rats against maximal electroshock-induced seizures (MES) intraperitoneally; Inhibition at 12.5 mg/kg). Conditions: ip, route intraperitoneal.
Format: functional
How it was run: (§2)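 Male Sprague-Dawley rats dosed with compound as a solution or fine dispersion in water or 5% methylcellulose, then given maximal electroshock. Protection means abolition of the hind-limb extensor component.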
Compound CN(C)c1ncnc2c1ncn2-c1ccccc1 has an inhibition in vivo at 12.5 mg/kg of 0%.

What follows are compounds tested on Rattus norvegicus (assay: Ability to protect Sprague-Dawley male rats against maximal electroshock-induced seizures (MES) intraperitoneally. Inhibition at 25 mg/kg). Conditions: ip, route intraperitoneal.
Format: functional
How it was run: as §2
Compound CC(C)N(C)c1ncnc2c1ncn2Cc1ccccc1 has an inhibition in vivo at 25 mg/kg of 17%.
In the case of c1ccc(Cn2cnc3c(N4CCC4)ncnc32)cc1, the inhibition in vivo at 25 mg/kg is reported as 17%.
COc1ccc(Cn2cnc3c(N(C)C)ncnc32)cc1 was tested, and the inhibition in vivo at 25 mg/kg was 0%.
Work on CN(C)c1ncnc2c1ncn2Cc1ccccc1Cl yielded an inhibition in vivo at 25 mg/kg of 84%.
With CN(C)c1ncnc2c1ncn2Cc1cccc([N+](=O)[O-])c1 the inhibition in vivo at 25 mg/kg was 17%.
CN(C)c1ncnc2c1ncn2Cc1ccc(F)cc1 showed an inhibition in vivo at 25 mg/kg of 33%.
C[C@H](c1ccccc1)n1cnc2c(N(C)C)ncnc21 showed an inhibition in vivo at 25 mg/kg of 33%.
Compound C[C@@H](c1ccccc1)n1cnc2c(N(C)C)ncnc21 has an inhibition in vivo at 25 mg/kg of 33%.
Work on Oc1ncnc2c1ncn2Cc1ccccc1 yielded an inhibition in vivo at 25 mg/kg of 17%.
With CN(C)c1ncnc2c1ncn2CC1CCCCC1 the inhibition in vivo at 25 mg/kg was 0%.
Work on c1ccc(Cn2cnc3c(Nc4ccccc4)ncnc32)cc1 yielded an inhibition in vivo at 25 mg/kg of 0%.
Cc1ccc(Cn2cnc3c(N(C)C)ncnc32)cc1 showed an inhibition in vivo at 25 mg/kg of 0%.
In the case of CN(C=O)c1ncnc2c1ncn2Cc1ccccc1, the inhibition in vivo at 25 mg/kg is reported as 0%.
Work on CN(C)c1ncnc2c1ncn2Cc1ccc(Cl)c(Cl)c1 yielded an inhibition in vivo at 25 mg/kg of 0%.
Work on CN(C)c1ncnc2c1ncn2Cc1cccc(OCc2ccccc2)c1 yielded an inhibition in vivo at 25 mg/kg of 33%.
OCCNc1ncnc2c1ncn2Cc1ccccc1 showed an inhibition in vivo at 25 mg/kg of 84%.
CN(C)c1ncnc2c1ncn2Cc1cccc(O)c1 gave an inhibition in vivo at 25 mg/kg of 0%.
CN(C)c1ncnc2c1ncn2Cc1ccc(Cl)cc1 showed an inhibition in vivo at 25 mg/kg of 0%.
CN(C)c1ncnc2c1ncn2Cc1ccc(C#N)cc1 showed an inhibition in vivo at 25 mg/kg of 0%.
COc1ccccc1Cn1cnc2c(N(C)C)ncnc21 gave an inhibition in vivo at 25 mg/kg of 0%.
In the case of CN(C)c1ncnc2c1ncn2CCc1ccccc1, the inhibition in vivo at 25 mg/kg is reported as 33%.
In the case of CN(C)c1ncnc2c1ncn2Cc1ccc([N+](=O)[O-])cc1, the inhibition in vivo at 25 mg/kg is reported as 0%.
CN(c1ncnc2c1ncn2Cc1ccccc1)C1CCCC1 gave an inhibition in vivo at 25 mg/kg of 17%.
CN(C)c1ncnc2c1ncn2Cc1cccc(C#N)c1 gave an inhibition in vivo at 25 mg/kg of 17%.
With CN(C)c1ncnc2c1ncn2C the inhibition in vivo at 25 mg/kg was 33%.
For CN(C)c1ncnc2c1ncn2Cc1ccc(O)cc1, the inhibition in vivo at 25 mg/kg was 0%.
With CSc1ncnc2c1ncn2Cc1ccccc1 [9-BENZYL-6-METHYLSULFANYL-9H-PURINE] the inhibition in vivo at 25 mg/kg was 30%.
For Nc1ncnc2c1ncn2Cc1ccccc1 [9-BENZYL-9H-ADENINE], the inhibition in vivo at 25 mg/kg was 33%.
c1ccc(Cn2cnc3cncnc32)cc1 [9-BENZYL-9H-PURINE] was tested, and the inhibition in vivo at 25 mg/kg was 33%.

These compounds were tested on Rattus norvegicus (assay: Ability to protect Sprague-Dawley male rats against maximal electroshock-induced seizures (MES) per orally; Inhibition at 25 mg/kg). Conditions: po.
Format: functional
How it was run: as §2
With OCCNc1ncnc2c1ncn2Cc1ccccc1 the inhibition in vivo at 25 mg/kg was 17%.
